Results: ChEMBL document CHEMBL4033786, “Discovery of Novel 1-Cyclopentenyl-3-phenylureas as Selective, Brain Penetrant, and Orally Bioavailable CXCR2 Antagonists” (J Med Chem, 2018)
≈ marks a conversion by molar mass, not a printed value.

Experiments:
[1] = target: T1, C-X-C chemokine receptor type 2 (Homo sapiens, UniProt P25025); assay: Antagonist activity at TEV protease cleavage site linked GAL4-VP16-fused recombinant human CXCR2 expressed in cells assessed as inhibition of […] human CXCL1-stimulated beta-arrestin recruitment by CCF4-AM-fluorescence based FRET assay; assay type: cell-based; conditions: read-out: pIC50 (converted)
T1 sequence (P25025 whole entry): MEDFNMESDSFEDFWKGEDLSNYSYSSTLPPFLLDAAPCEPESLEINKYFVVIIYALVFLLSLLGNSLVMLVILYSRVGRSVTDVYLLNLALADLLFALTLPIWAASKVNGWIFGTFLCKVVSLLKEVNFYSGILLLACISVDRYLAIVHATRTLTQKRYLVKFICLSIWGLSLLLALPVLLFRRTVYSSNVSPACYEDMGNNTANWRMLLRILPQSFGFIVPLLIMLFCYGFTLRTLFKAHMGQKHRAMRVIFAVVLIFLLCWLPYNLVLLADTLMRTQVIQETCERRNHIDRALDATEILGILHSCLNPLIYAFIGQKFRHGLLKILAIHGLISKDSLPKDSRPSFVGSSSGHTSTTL
Procedure, shortened: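 Stable cell line expressing recombinant human CXCR2 linked to a TEV site and Gal4-VP16. Cells were starved 24 h at 37 °C, 5% CO2, then resuspended at ~200,000 cells/mL. They were given compound in DMSO (concentration-response), stimulated with 80 nM hCXCL1 and incubated overnight at 37 °C. CCF4-AM substrate was then added for 2 h at RT in the dark.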

[2] = target: T1, C-X-C chemokine receptor type 2; assay: Antagonist activity at CXCR2 in human whole blood assessed as inhibition of GROalpha-stimulated CD11b upregulation preincubated for 15 mins followed by GROalpha stimulation measured after 15 mins by FITC-staining based FACS analysis
[3] = Passive permeability in MDCK2-MDR1 cells transduced with BacMam2-BCRP at 3 uM after 90 mins by Transwell assay; assay type: ADME, cell-based, Canis lupus familiaris, MDCK-MDR1; conditions: dog; read-out: permeability
Procedure, shortened: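 MDCKII-MDR1 cells transduced with BacMam2-BCRP and grown in Transwells. Compound at 3 μM, in duplicate, was incubated 90 min A→B (and B→A) with and without GF120918 (5 μM, dual P-gp/BCRP inhibitor). Passive permeability (Pexact, nm/s) was calculated by an equation from earlier work. The permeability ratio is A→B permeability with GF120918 over A→B permeability without it.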

[4] = Efflux ratio of passive permeability in MDCK2-MDR1 cells transduced with BacMam2-BCRP at 3 uM after 90 mins by Transwell assay; assay type: ADME, cell-based, Canis lupus familiaris, MDCK-MDR1; conditions: dog
Procedure, shortened: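 MDCKII-MDR1 cells transduced with BacMam2-BCRP in Transwells. Compound at 3 μM was measured in duplicate, A→B and B→A, after 90 min, with and without 5 μM GF120918. ER = B→A/A→B permeability without inhibitor. System qualified with amprenavir and dantrolene ERs.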

[5] = Solubility of compound in fasted state simulated intestinal fluid measured after 4 hrs; assay type: physicochemical
Procedure, shortened: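 Solubility in FaSSIF, read after 4 h incubation.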

Row | SMILES | IC50 [1] [nM] | IC50 [2] [nM] | Papp at 1.5 h, 3 µM [3] [×10⁻⁶ cm/s] | efflux ratio at 1.5 h, 3 µM [4] | solubility at 4 h [5] [µg/mL]
1 | CC(C)S(=O)(=O)c1c(Cl)ccc(NC(=O)NC2CCC=C2C(F)(F)F)c1O (racemic) | 25.1 | – | – | – | –
2 | CC(C)S(=O)(=O)c1c(Cl)ccc(NC(=O)NC2CCN(C)C2)c1O (racemic) | > 10000 | – | – | – | –
3 | CC1=CCC[C@H]1NC(=O)Nc1ccc(Cl)c(S(=O)(=O)C2(F)CCOCC2)c1O | 0.2 | 63.1 | 32.3 | 6.2 | 3.3 (≈ 7.62 µM)
4 | CC(C)(CO)S(=O)(=O)c1c(Cl)ccc(NC(=O)N[C@@H]2CCC=C2Cl)c1O | 3.98 | – | – | – | –
5 | CC1=CCC[C@H]1NC(=O)Nc1ccc(Cl)c(S(=O)(=O)C2(C)CCOCC2)c1O | 0.501 | 200 | 53.2 | 3.4 | 6.1 (≈ 14.2 µM)
6 | CC(C)(CO)S(=O)(=O)c1c(Cl)ccc(NC(=O)N[C@H]2CCC=C2Cl)c1O | 501 | – | – | – | –
7 | COC1CCCCC1NC(=O)Nc1ccc(Cl)c(S(=O)(=O)C(C)C)c1O (racemic) | 1580 | – | – | – | –
8 | CC(C)S(=O)(=O)c1c(Cl)ccc(NC(=O)NC2CCCC=C2Cl)c1O (racemic) | 10 | – | – | – | –
9 | CC1=CCC[C@H]1NC(=O)Nc1ccc(Cl)c(S(=O)(=O)C2(CCF)CCOCC2)c1O | 31.6 | – | 33.7 | 10.8 | 26.7 (≈ 57.9 µM)
10 | O=C1CN(/N=C/c2ccc(-c3ccc([N+](=O)[O-])cc3)o2)C(O)=N1 [DANTROLENE] | – | – | – | > 5 | –
11 | CC1=CCCC1NC(=O)Nc1ccc(Cl)c(S(=O)(=O)C(C)C)c1O (racemic) | 0.398 | – | – | – | –
12 | O=C(Nc1ccc(Cl)c(S(=O)(=O)C2COC2)c1O)N[C@@H]1CCC=C1Cl | 316 | – | – | – | –
13 | CC(C)(CCO)S(=O)(=O)c1c(Cl)ccc(NC(=O)N[C@@H]2CCC=C2Cl)c1O | 0.251 | – | – | – | –
14 | CC(C)S(=O)(=O)c1c(Cl)ccc(NC(=O)NC2CCCOC2)c1O (racemic) | 631 | – | – | – | –
15 | CC1=CCC[C@H]1NC(=O)Nc1ccc(Cl)c(S(=O)(=O)C(C)(C)C2CCOCC2)c1O | 0.501 | 398 | 30.3 | 3.9 | 1.4 (≈ 3.06 µM)
16 | CC1=CCC[C@H]1NC(=O)Nc1ccc(Cl)c(S(=O)(=O)C2(C)CCOC2)c1O (stereo not given in full) | 1.26 | 126 | 31.8 | 3.8 | 33.2 (≈ 80 µM)
17 | CC(C)S(=O)(=O)c1c(Cl)ccc(NC(=O)NC2C=CCC2)c1O (racemic) | 6.31 | – | – | – | –
18 | O=C(Nc1ccc(Cl)c(S(=O)(=O)C2(F)CCOCC2)c1O)N[C@@H]1CCC=C1Cl | 0.501 | – | – | – | –
19 | O=C(Nc1ccc(Cl)c(S(=O)(=O)C2COC2)c1O)N[C@H]1CCC=C1Cl | 2510 | – | – | – | –
20 | CC(C)S(=O)(=O)c1c(Cl)ccc(NC(=O)NC2C=CCCC2)c1O (racemic) | 10 | – | – | – | –
21 | CC1=C(Cl)CCC1NC(=O)Nc1ccc(Cl)c(S(=O)(=O)C(C)C)c1O (racemic) | 3.16 | – | – | – | –
22 | CC(C)(CCO)S(=O)(=O)c1c(Cl)ccc(NC(=O)N[C@H]2CCC=C2Cl)c1O | 79.4 | – | – | – | –
23 | CC1=CCC[C@H]1NC(=O)Nc1ccc(Cl)c(S(=O)(=O)C2(F)CCOC2)c1O (stereo not given in full) | 0.794 | – | 28.1 | 7 | 39 (≈ 93.1 µM)
24 | CC(C)S(=O)(=O)c1c(Cl)ccc(NC(=O)Nc2cccc(F)c2Cl)c1O | 0.398 | – | – | – | –
25 | CC(C)S(=O)(=O)c1c(Cl)ccc(NC(=O)NC2CCC=C2Cl)c1O (racemic) | 1 | – | – | – | –
26 | CC(C)S(=O)(=O)c1c(Cl)ccc(NC(=O)NC2CCCC2)c1O | 10 | – | – | – | –

Row | SMILES | IC50 [1] [nM] | IC50 [2] [nM] | Papp at 1.5 h, 3 µM [3] [×10⁻⁶ cm/s] | efflux ratio at 1.5 h, 3 µM [4] | solubility at 4 h [5] [µg/mL]
27 | CCC1(S(=O)(=O)c2c(Cl)ccc(NC(=O)N[C@@H]3CCC=C3C)c2O)CCOCC1 | 0.316 | 398 | 32.4 | 3.2 | 16 (≈ 36.1 µM)
28 | CC1=CCC[C@H]1NC(=O)Nc1ccc(Cl)c(S(=O)(=O)C2(C)CCCOC2)c1O (stereo not given in full) | 2 | 200 | 26.7 | 3.4 | 4.1 (≈ 9.56 µM)
29 | CC1CCCC1NC(=O)Nc1ccc(Cl)c(S(=O)(=O)C(C)C)c1O (racemic) | 10 | – | – | – | –
30 | CC(C)S(=O)(=O)c1c(Cl)ccc(NC(=O)NC2CCCC2(C)C)c1O (racemic) | 158 | – | – | – | –
31 | CC(C)S(=O)(=O)c1c(Cl)ccc(NC(=O)NC2CCCC23CC3)c1O (racemic) | 39.8 | – | – | – | –
32 | CC1=CCC[C@H]1NC(=O)Nc1ccc(Cl)c(S(=O)(=O)C2(C)CCN(C3CCC3)CC2)c1O | 3.98 | – | – | – | 139 (≈ 289 µM)
33 | CC1=CCC[C@H]1NC(=O)Nc1ccc(Cl)c(S(=O)(=O)[C@@H]2CC[C@@H](O)C2)c1O | 0.251 | – | 7.2 | 26.8 | 15.1 (≈ 36.4 µM)
34 | CO[C@@H]1CCC[C@H]1NC(=O)Nc1ccc(Cl)c(S(=O)(=O)C(C)C)c1O (racemic) | 251 | – | – | – | –
35 | CC1=CCC[C@H]1NC(=O)Nc1ccc(Cl)c(S(=O)(=O)C(C)(C)CN(C)C)c1O | 126 | – | – | – | 395 (≈ 920 µM)
36 | CC1=C(F)CCC1NC(=O)Nc1ccc(Cl)c(S(=O)(=O)C(C)C)c1O (racemic) | 1.58 | – | – | – | –
37 | CC(C)S(=O)(=O)c1c(Cl)ccc(NC(=O)NC2CCCCC2)c1O | 50.1 | – | – | – | –
38 | CC(C)S(=O)(=O)c1c(Cl)ccc(NC(=O)NC2CCN(C)CC2)c1O | > 10000 | – | – | – | –
39 | CC1=CCCCC1NC(=O)Nc1ccc(Cl)c(S(=O)(=O)C(C)C)c1O (racemic) | 12.6 | – | – | – | –
40 | CC1CCC(NC(=O)Nc2ccc(Cl)c(S(=O)(=O)C(C)C)c2O)C1 (racemic) | 200 | – | – | – | –
41 | CC1=CCC[C@H]1NC(=O)Nc1ccc(Cl)c(S(=O)(=O)C2CCN(CC(F)F)CC2)c1O | 2.51 | – | 17.7 | 9.4 | 59 (≈ 123 µM)
42 | CC(C)S(=O)(=O)c1c(Cl)ccc(NC(=O)NC2CCC=C2F)c1O (racemic) | 10 | – | – | – | –
43 | O=C(Nc1ccc(Cl)c(S(=O)(=O)C2(F)CCOCC2)c1O)N[C@H]1CCC=C1Cl | 100 | – | – | – | –
44 | CCC1CCCC1NC(=O)Nc1ccc(Cl)c(S(=O)(=O)C(C)C)c1O (racemic) | 63.1 | – | – | – | –
45 | CC1=CCC[C@H]1NC(=O)Nc1ccc(Cl)c(S(=O)(=O)C(C)(C)C2COC2)c1O | 0.251 | – | 29.6 | 3.2 | 7 (≈ 16.3 µM)
46 | CC(C)CN(C[C@@H](O)[C@H](Cc1ccccc1)NC(=O)O[C@H]1CCOC1)S(=O)(=O)c1ccc(N)cc1 | – | – | – | > 12 | –
47 | CC1CCCCC1NC(=O)Nc1ccc(Cl)c(S(=O)(=O)C(C)C)c1O (racemic) | 316 | – | – | – | –
48 | CC(C)S(=O)(=O)c1c(Cl)ccc(NC(=O)NC2CCOCC2)c1O | 1260 | – | – | – | –
49 | CC1=CCC[C@H]1NC(=O)Nc1ccc(Cl)c(S(=O)(=O)C2CCN(CC(F)(F)F)CC2)c1O | 316 | – | – | – | –
50 | CC1=CCC[C@H]1NC(=O)Nc1ccc(Cl)c(S(=O)(=O)C2CC3(COC3)C2)c1O | 1 | – | 12.4 | 25.5 | 127 (≈ 297 µM)
51 | CC(C)S(=O)(=O)c1c(Cl)ccc(NC(=O)NC2CCC3CC32)c1O (stereo not given) | 25.1 | – | – | – | –
